In ChEMBL document CHEMBL1629575, “Clinical outcomes, safety, and pharmacokinetics of OPT-80 in a phase 2 trial with patients with Clostridium difficile infection” (Antimicrob Agents Chemother, 2009):
Converted amounts (≈) assume the structure as drawn. Each block holds one molecule with its values, some of them ahead of it.

Assays:
[1] = test system: Plasma; test: Drug level in clostridium difficile infected patient plasma assessed as OP-1118 metabolite level at 100 […], po every 12 hrs for 10 days by RP-HPLC/MS; format: ADME, organism-based; set-up: route oral; settings: human, in vivo
Method in brief: (§1)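 Plasma was sampled 0.5 h before and 2 h after dosing on the first and last days of the 10-day oral regimen. Samples were methanol-acetic acid precipitated with OP-1393 internal standard, C18 solid-phase extracted, and analysed by RP-HPLC (40°C column) with tandem quadrupole MS. Assay range was 5 to 1,000 ng/ml for parent and OP-1118.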

[2] = Drug level in clostridium difficile infected patient feces assessed as OP-1118 metabolite level at 200 […], po every 12 hrs for 10 days by RP-HPLC/MS; format: ADME, organism-based; set-up: route oral; settings: human, in vivo
Method in brief: (§2)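 The complete 24-h stool output was collected on day 10 (or the final dosing day if treatment stopped early) and frozen at −80°C. Stool was homogenized in acetonitrile-acetic acid, diluted with acetonitrile, spiked with OP-1393 internal standard, and analysed by RP-HPLC-MS/MS. The assay standard range for parent was 10 to 2,000 ng/ml. Results are reported as mean ± SD in μg/g.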

[3] = test system: Plasma; test: Drug level in clostridium difficile infected patient plasma assessed as OP-1118 metabolite level at 400 […], po every 12 hrs for 10 days by RP-HPLC/MS; format: ADME, organism-based; set-up: route oral; settings: human, in vivo; method in brief: as §1
[4] = Drug level in clostridium difficile infected patient feces assessed as OP-1118 metabolite level at 400 […], po every 12 hrs for 10 days by RP-HPLC/MS; format: ADME, organism-based; set-up: route oral; settings: human, in vivo; method in brief: as §2
[5] = Drug level in clostridium difficile infected patient feces assessed as OP-1118 metabolite level at 100 […], po every 12 hrs for 10 days by RP-HPLC/MS; format: ADME, organism-based; set-up: route oral; settings: human, in vivo; method in brief: as §2
[6] = test system: Plasma; test: Drug level in clostridium difficile infected patient plasma assessed as OP-1118 metabolite level at 200 […], po every 12 hrs for 10 days by RP-HPLC/MS; format: ADME, organism-based; set-up: route oral; settings: human, in vivo; method in brief: as §1
[7] = test system: Plasma; test: Drug level in clostridium difficile infected patient plasma at 200 […], po every 12 hrs for 10 days by RP-HPLC/MS; format: ADME, organism-based; set-up: route oral; settings: human, in vivo; method in brief: as §1
[8] = test system: Clostridioides difficile; test: Antimicrobial activity against Clostridium difficile infected in patient assessed as clinical failure at 400 […], po every 12 hrs for 10 days; format: functional
Method in brief: (§3)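 Phase 2 open-label randomized dose-ranging trial; adults with mild to moderate CDI (primary episode or first relapse, positive toxin by EIA or cytotoxicity assay), oral dosing for 10 days. Clinical failure was defined as the need for additional therapy during the treatment period. Failures underwent C. difficile culture and toxin testing.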

[9] = test system: Clostridioides difficile; test: Antimicrobial activity against Clostridium difficile infected in patient assessed as resolving of diarrhea after 10 days at 200 […], po every 12 hrs for 10 days; format: functional
Method in brief: (§4)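 Open-label randomized phase 2 trial in mild to moderate CDI patients, oral dosing over a 10-day regimen. Resolution of diarrhea was defined as the first day with one or two non-watery, non-loose stools in 24 h, sustained through treatment up to study day 10. Time to resolution was counted from the first dose.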

[10] = test system: Clostridioides difficile; test: Antimicrobial activity against Clostridium difficile infected in patient assessed as resolving of diarrhea after 10 days at 100 […], po every 12 hrs for 10 days; format: functional; method in brief: as §4
[11] = test system: Clostridioides difficile; test: Antimicrobial activity against Clostridium difficile infected in patient assessed as complete relief of clostridium difficile associated diarrhea symptom in patient at 400 […], po every 12 hrs for 10 days; format: functional
[12] = test system: Clostridioides difficile; test: Antimicrobial activity against Clostridium difficile infected in patient assessed as incomplete relief of clostridium difficile associated diarrhea symptom in patient at 100 […], po every 12 hrs for 10 days; format: functional
[13] = test system: Clostridioides difficile; test: Antimicrobial activity against Clostridium difficile infected in patient assessed as resolving of diarrhea after 10 days at 400 […], po every 12 hrs for 10 days; format: functional; method in brief: as §4
[14] = test system: Clostridioides difficile; test: Antimicrobial activity against Clostridium difficile infected in patient assessed as complete relief of clostridium difficile associated diarrhea symptom in patient at 200 […], po every 12 hrs for 10 days; format: functional
[15] = Drug level in clostridium difficile infected patient plasma at 400 […], po every 12 hrs for 10 days by RP-HPLC/MS; format: ADME, organism-based; set-up: route oral; settings: human, read-out: Activity; method in brief: as §1
[16] = test system: Clostridioides difficile; test: Antimicrobial activity against Clostridium difficile infected in patient assessed as recurrence of diarrhea within 6 weeks after treatment at 200 mg/kg, po every 12 hrs for 10 days; format: functional
[17] = test system: Clostridioides difficile; test: Antimicrobial activity against Clostridium difficile infected in patient assessed as clinical failure at 200 […], po every 12 hrs for 10 days; format: functional; method in brief: as §3
[18] = Drug level in clostridium difficile infected patient feces at 400 […], po every 12 hrs for 10 days by RP-HPLC/MS; format: ADME, organism-based; set-up: route oral; settings: human, faeces, read-out: Activity; method in brief: as §2
[19] = test system: Clostridioides difficile; test: Antimicrobial activity against Clostridium difficile infected in patient assessed as complete relief of clostridium difficile associated diarrhea symptom in patient at 100 […], po every 12 hrs for 10 days; format: functional
[20] = Drug level in clostridium difficile infected patient feces at 100 […], po every 12 hrs for 10 days by RP-HPLC/MS; format: ADME, organism-based; set-up: route oral; settings: human, faeces, read-out: Activity; method in brief: as §2
[21] = test system: Clostridioides difficile; test: Antimicrobial activity against Clostridium difficile infected in patient assessed as resolution of diarrhea on day 10 at 400 […], po every 12 hrs for 10 days; format: functional; method in brief: as §4
[22] = test system: Clostridioides difficile; test: Antimicrobial activity against Clostridium difficile infected in patient assessed as recurrence of diarrhea within 6 weeks after treatment at 400 mg/kg, po every 12 hrs for 10 days; format: functional
[23] = test system: Clostridioides difficile; test: Antimicrobial activity against Clostridium difficile infected in patient assessed as clinical failure at 100 […], po every 12 hrs for 10 days; format: functional; method in brief: as §3
[24] = test system: Clostridioides difficile; test: Antimicrobial activity against Clostridium difficile infected in patient assessed as percentage of patient require further treatment at 100 […], po every 12 hrs for 10 days; format: functional; method in brief: as §3
[25] = test system: Clostridioides difficile; test: Antimicrobial activity against Clostridium difficile infected in patient assessed as percentage of patient require further treatment at 400 […], po every 12 hrs for 10 days; format: functional; method in brief: as §3
[26] = test system: Clostridioides difficile; test: Antimicrobial activity against Clostridium difficile infected in patient assessed as incomplete relief of clostridium difficile associated diarrhea symptom in patient at 200 […], po every 12 hrs for 10 days; format: functional
[27] = test system: Clostridioides difficile; test: Antimicrobial activity against Clostridium difficile infected in patient assessed as recurrence of diarrhea within 6 weeks after treatment at 100 […], po every 12 hrs for 10 days; format: functional
[28] = test system: Clostridioides difficile; test: Antimicrobial activity against Clostridium difficile infected in patient assessed as percentage of patient require further treatment at 200 […], po every 12 hrs for 10 days; format: functional; method in brief: as §3
[29] = test system: Clostridioides difficile; test: Antimicrobial activity against Clostridium difficile; format: functional
[30] = test system: Clostridioides difficile; test: Antimicrobial activity against Clostridium difficile infected in patient assessed as percentage of patient require no further treatment at 100 […], po every 12 hrs for 10 days; format: functional; method in brief: as §3
[31] = Drug level in clostridium difficile infected patient plasma at 100 […], po every 12 hrs for 10 days by RP-HPLC/MS; format: ADME, organism-based; set-up: route oral; settings: human, read-out: Activity; method in brief: as §1
[32] = test system: Clostridioides difficile; test: Antimicrobial activity against Clostridium difficile infected in patient assessed as resolution of diarrhea on day 10 at 100 […], po every 12 hrs for 10 days; format: functional; method in brief: as §4
[33] = test system: Clostridioides difficile; test: Antimicrobial activity against Clostridium difficile infected in patient assessed as percentage of patient require no further treatment at 400 […], po every 12 hrs for 10 days; format: functional; method in brief: as §3
[34] = test system: Clostridioides difficile; test: Antimicrobial activity against Clostridium difficile infected in patient assessed as percentage of patient require no further treatment at 200 […], po every 12 hrs for 10 days; format: functional; method in brief: as §3
[35] = test system: Clostridioides difficile; test: Antimicrobial activity against Clostridium difficile infected in patient assessed as resolution of diarrhea on day 10 at 200 […], po every 12 hrs for 10 days; format: functional; method in brief: as §4
[36] = test system: Clostridioides difficile; test: Antimicrobial activity against Clostridium difficile infected in patient assessed as incomplete relief of clostridium difficile associated diarrhea symptom in patient at 400 […], po every 12 hrs for 10 days; format: functional
[37] = Drug level in clostridium difficile infected patient feces at 200 […], po every 12 hrs for 10 days by RP-HPLC/MS; format: ADME, organism-based; set-up: route oral; settings: human, faeces, read-out: Activity; method in brief: as §2

Activity [1]: 77.2 ng/mL
Activity [2]: 430 µg/g
Activity [3]: 402.3 ng/mL
Activity [4]: 760 µg/g
Activity [5]: 393 µg/g
Activity [6]: 154.3 ng/mL
Compound: CCc1c(Cl)c(O)c(Cl)c(O)c1C(=O)O[C@H]1[C@H](O)[C@H](OC)[C@H](OC/C2=C\C=C\C[C@H](O)/C(C)=C/[C@H](CC)[C@@H](O[C@@H]3OC(C)(C)[C@@H](O)[C@H](O)[C@@H]3O)/C(C)=C/C(C)=C/C[C@@H]([C@@H](C)O)OC2=O)O[C@@H]1C

Compound: CCc1c(Cl)c(O)c(Cl)c(O)c1C(=O)O[C@H]1[C@H](O)[C@H](OC)[C@H](OC/C2=C\C=C\C[C@H](O)/C(C)=C/[C@H](CC)[C@@H](O[C@@H]3OC(C)(C)[C@@H](OC(=O)C(C)C)[C@H](O)[C@@H]3O)/C(C)=C/C(C)=C/C[C@@H]([C@@H](C)O)OC2=O)O[C@@H]1C [FIDAXOMICIN]
Activity [7]: 9.37e-05 mg/mL
Activity [8]: 0%
Activity [9]: 7%
Activity [10]: 14%
Activity [11]: 86.7%
Activity [12]: 56.3%
Activity [13]: 6%
Activity [14]: 50%
concentration at 10 days [15]: 84.9 ng/mL
Activity [16]: 0%
Activity [17]: 13%
concentration at 10 days [18]: 1.43e+06 ng/g
Activity [19]: 37.5%
concentration at 10 days [20]: 256000 ng/g
Activity [21]: 94%
Activity [22]: 6.3%
Activity [23]: 14%
Activity [24]: 12.5%
Activity [25]: 0%
Activity [26]: 37.5%
Activity [27]: 8.3%
Activity [28]: 12.5%
MIC90 [29]: 0.125 µg/mL (≈ 0.118 µM)
Activity [30]: 31.3%
concentration at 10 days [31]: 12.3 ng/mL
Activity [32]: 71%
Activity [33]: 13.3%
Activity [34]: 18.8%
Activity [35]: 80%
Activity [36]: 13.3%
concentration at 10 days [37]: 442000 ng/g

Compound: Cc1ncc([N+](=O)[O-])n1CCO [METRONIDAZOLE]
MIC90 [29]: 0.5 µg/mL (≈ 2.92 µM)

Compound: CN[C@H](CC(C)C)C(=O)N[C@H]1C(=O)N[C@@H](CC(N)=O)C(=O)N[C@H]2C(=O)N[C@H]3C(=O)N[C@H](C(=O)N[C@H](C(=O)O)c4cc(O)cc(O)c4-c4cc3ccc4O)[C@H](O)c3ccc(c(Cl)c3)Oc3cc2cc(c3O[C@@H]2O[C@H](CO)[C@@H](O)[C@H](O)[C@H]2O[C@H]2C[C@](C)(N)[C@H](O)[C@H](C)O2)Oc2ccc(cc2Cl)[C@H]1O [VANCOMYCIN]
MIC90 [29]: 2 µg/mL (≈ 1.38 µM)
